NR2E3 ag-1 – human photoreceptor-specific nuclear receptor agonism | CHO-S Gal4-NCOR/VP16-NR2E3 two-hybrid, luciferase | inhibition of corepressor binding, % at 3.98 µM | actives 0.35% (n = 360,000) | AID 602229;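 active = inhibition above the mean of all tested compounds plus 3 SD, cut at about 70% in these data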;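 note: 0% = DMSO with NR2E3 transfected cells and 100% = cells lacking NR2E3 construct; higher means lower luciferase signal from less NR2E3 corepressor binding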
Target sequence (Q9Y5X4 whole entry, looked up, the tested form may be a part): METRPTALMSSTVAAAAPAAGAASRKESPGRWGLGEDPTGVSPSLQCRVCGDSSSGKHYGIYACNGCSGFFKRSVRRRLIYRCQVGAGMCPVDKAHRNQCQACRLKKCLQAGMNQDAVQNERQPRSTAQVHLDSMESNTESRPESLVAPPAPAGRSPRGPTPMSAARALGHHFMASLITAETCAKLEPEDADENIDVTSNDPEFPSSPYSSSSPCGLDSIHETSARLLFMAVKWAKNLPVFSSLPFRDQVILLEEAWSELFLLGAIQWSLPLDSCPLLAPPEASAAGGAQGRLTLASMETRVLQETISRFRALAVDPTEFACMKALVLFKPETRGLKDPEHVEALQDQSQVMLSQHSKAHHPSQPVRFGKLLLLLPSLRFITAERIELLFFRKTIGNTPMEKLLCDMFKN
MC4R antagonist – human MC4R antagonism in cAMP assay. P32245. MC4R-expressing cells, MTII-stimulated cAMP, LANCE TR-FRET. actives 0.48% (n = 360,000). inhibition, % at 6.5 µM;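 active = inhibition above its plate's cutoff, the mean of tested wells on that plate plus 3 SD, cut at about 29% in these data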;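 note: 0% = Melanotan II alone and 100% = Melanotan II plus saturating MCL0020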
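Material: human MC4R-expressing U2OS cells. Probe or stimulus: Melanotan II challenge. Dosing: 6.5 µM single dose. Times: 30-min compound, 1-h challenge, 1-h detection, room temperature. Technique: TR-FRET with Eu-cAMP and labeled anti-cAMP, 671 nm. Replication: singlicate.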
PG9 Ab binder – PG9 antibody binding by small molecule; inhibition, % at 6.7 µM; actives 0.43% (n = 360,000); AID 624416; TR-FRET gp120-PG9 antibody binding; in the data active = inhibition above about 8.5%
Rev-erbA mod – modulates human Rev-erb alpha binding to DNA; Rev-erbα–FITC-DNA binding, fluorescence polarization, 90 min; activity, % at 10 µM; actives 0.79% (n = 370,000); AID 1259318;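 active = activity above about 14%, limit read from the data; passing the limit was not always enough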;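 note: 0% = DMSO wells with 35 nM protein and 100% = DMSO wells with 750 nM protein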
MC4R barr agon – agonists of human melanocortin 4 receptor (MC4R) beta-arrestin. activation, % at 8.9 µM. actives 0.98% (n = 360,000). U2OS MC4R beta-arrestin complementation, luminescence; percent of melanotan II response, DMSO zero. AID 540308. P32245;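 active = activation above a per-plate cutoff, the mean activation of sample wells on that plate plus 3 SD, cut at about 8% in these data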
NR2E3 ag-2 – agonists of human nuclear receptor NR2E3 | Q9Y5X4 | GST-NR2E3/biotin-RetCOR TR-FRET, 1536-well | inhibition of corepressor binding, % at 4.78 µM | actives 0.12% (n = 320,000) | AID 2300;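 active = percent inhibition above the cutoff of mean plus 3 SD of all tested compounds, set per screening campaign, cut at about 20% in these data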;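 note: 0% = DMSO wells and 100% = biotin wells as full block of FRET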
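Test system: GST-NR2E3 and biotin-RetCOR proteins | Quantity: 1.35 nM GST-tagged NR2E3 final | Medium: Tris pH 7.5 | Also added: 7 nM biotin-RetCOR | Dosing: Compound at 4.8 µM, single dose | Timing: 5 h at 4 °C | Detection: Time-resolved FRET | Read-out basis: Percent inhibition | Benchmarks: Biotin wells as high control, 0.6% DMSO wells as low control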
An asterisk follows results filed as active; / = not tested or not shown. Compounds with a hit are over-represented: about 2.7% of the library has one in this group of screens.

SMILES	NR2E3 ag-1	MC4R antagonist	PG9 Ab binder	Rev-erbA mod	MC4R barr agon	NR2E3 ag-2
CCOc1cc(C(=O)CSc2nnc(CNc3ccc(Cl)cc3)o2)ccc1NC(=O)CC	-8.4	2.9	-1.1	/	39.9*	3.0
COc1ccc2nc(NC(=O)Cn3cnc4ccccc4c3=O)sc2c1	-43.1	16.3	3.2	-1.7	8.3*	0.5
OC1(c2cccc(C(F)(F)F)c2)CCN(c2ccc(-c3ccccc3)nn2)CC1	-65.4	13.9	-2.2	-0.6	9.2*	-0.3
O=S1(=O)Nc2c(ccc3cccnc23)-c2ccccc21	102.1*	5.9	/	/	-1.6	-1.7
COc1cc(OC)c(-c2c3cc(O)c(=O)cc-3oc3cc(O)c(O)cc23)cc1OC	-17.3	-1.4	-11.1	-11.1	-4.8	-2.7
O=C(Nc1ccc(-c2nc3ccccc3s2)cc1)C1=COCCO1	-131.2	-0.6	0.2	8.6	-0.2	3.1
O=C(CC1C(=O)NCCN1Cc1cccc(Oc2ccccc2)c1)NCc1cccnc1 (centres undefined)	4.9	14.7	-1.4	2.0	0.7	1.5
Cc1cc(=O)n2c3ccccc3n(CC(O)CN3CCCC3)c2c1C#N (centres undefined)	-4.8	-3.1	0.1	-31.8	-0.4	1.8
CCC(=O)Nc1ccc(F)c(Cl)c1	-7.8	0.6	0.2	-0.7	-0.1	2.4
Cc1ccc(-n2nnnc2-c2nc3ccccc3s2)cc1	-4.0	12.2	3.3	5.9	8.7*	3.8
CCOCCn1c(CCCO)nc2ccccc21	-8.9	-1.7	1.4	-1.2	-1.4	-2.7
O=C(COC(=O)COc1cccc(C(F)(F)F)c1)NC(=O)NC1CCCCC1	22.4	-2.2	-0.4	0.2	8.7*	-2.1
O=C1CCN(Cc2cccnc2)CCN1[C@H](CO)c1ccccc1	7.9	-5.1	0.7	-1.5	-1.0	5.6
Cc1cc(NC(=O)COC(=O)c2cccc(OCc3ccccc3)c2)no1	-78.0	-4.5	0.9	0.3	8.5*	0.5
CCOC(=O)c1ccc2c(c1)n(CC)c(/C=C/N(C)c1ccccc1)[n+]2CC	-26.7	5.7	-0.6	-3.6	-0.6	-1.9
Cc1cccc(-c2cc(C(=O)Nc3ccncc3)c3ccccc3n2)c1	-34.8	4.7	-1.1	2.2	12.4*	/
O=C(Nc1ccncc1)c1cc(-c2ccccc2)nc2ccccc12	3.5	17.4	1.4	3.8	9.3*	/
CC(C)C[C@@H](CNCC(=O)[C@H](Cc1c[nH]c2ccccc12)NC(=O)c1[nH]cnc1C(=O)N[C@@H](C)CN)NC(=O)c1nc[nH]c1C(=O)N[C@@H](Cc1ccccc1)C(=O)O	-25.1	1.6	2.0	-8.9	0.0	/
Cc1csc2nc(O)c(C(=O)NCCCc3ccccc3)c(=O)n12	-9.4	3.6	2.0	2.8	2.2	-1.7
C=CCn1c(SCCOc2ccc(OC)cc2)nnc1C(C)NC(=O)Cc1ccc(OC)cc1 (centres undefined)	-4.3	8.1	-0.3	7.0	-0.5	0.2
COc1cc2c(cc1OC)CN(C(=O)CSC1=NCCS1)CC2	-20.9	3.0	-0.5	1.6	-0.3	/
O=C(c1ccc(COCC(F)(F)F)o1)N1CCCC1	0.5	-2.9	-2.2	/	0.3	-5.2
O=[N+]([O-])c1cnc(Sc2ccncn2)s1	29.5	35.3*	-3.7	-0.9	-4.0	0.8
Cc1ccc(NC(=S)NCc2ccccc2)cc1[N+](=O)[O-]	-19.8	-1.7	-1.6	-1.3	-0.9	-0.9
CC[n+]1c(/C=C/N(C)c2ccccc2)n(-c2ccccc2)c2ccc(-c3nc4ccccc4s3)cc21	91.0*	10.6	/	/	16.3*	-1.1
CCOC(=O)c1c(NC(=O)COC)sc(C)c1C	-6.3	3.1	0.5	0.1	-0.2	2.6
COc1ccc(C/C(N)=N/OC(=O)Cc2ccccc2)cc1	-27.4	2.6	0.5	2.6	0.1	1.0
COc1ccc2nc(C)cc(N/N=C/c3cccc(OC)c3O)c2c1	-5.4	13.8	-8.8	2.9	0.5	-3.3
Cc1cc(OCC(O)CNC(C)c2ccccc2)ccc1C(C)C (centres undefined)	7.6	-0.1	-0.4	2.5	9.2*	2.0

Compound activity (PubChem)
